Data taken from ChEMBL document CHEMBL5053511, “Discovery of a Novel BCL-XL PROTAC Degrader with Enhanced BCL-2 Inhibition” (J Med Chem, 2021).
Each block holds one compound with its values, some of them ahead of it. Calls of active or inactive are those of the source. No cut-off for these calls is given here.

Key:
Platelet = test: Cytotoxicity against platelets in human PRP assessed as reduction in cell viability measured after 48 hrs by MTS assay; type: cell-based
How it was run: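 Washed human platelets from PRP were kept in HEPES Tyrode's buffer with 1 µM PGE1 and 0.2 units/mL apyrase at 2×10^8/mL.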

[1] = target: T1, von Hippel-Lindau disease tumor suppressor/Bcl-2-like protein 1 (Homo sapiens, UniProt Q07817+P40337); test: Protac activity at VHL/BCL-XL in human RS4-11 cells assessed as decrease in BCL-XL protein level by densitometric analysis; type: cell-based
How it was run: (§1)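 MOLT-4 or RS4;11 cells were treated at a range of concentrations for 16 h. BCL-XL was immunoblotted with β-actin loading control, and band densitometry was normalised to β-actin. Mean ± SD of three independent experiments in triplicate.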
Target sequence in this assay (Q07817 whole entry): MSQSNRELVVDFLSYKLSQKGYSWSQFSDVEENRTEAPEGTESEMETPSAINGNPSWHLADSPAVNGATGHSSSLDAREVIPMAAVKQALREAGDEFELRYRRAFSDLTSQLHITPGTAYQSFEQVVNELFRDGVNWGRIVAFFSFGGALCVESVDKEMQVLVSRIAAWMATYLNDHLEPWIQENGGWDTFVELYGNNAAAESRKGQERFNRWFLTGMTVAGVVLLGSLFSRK
Target sequence in this assay (P40337 whole entry): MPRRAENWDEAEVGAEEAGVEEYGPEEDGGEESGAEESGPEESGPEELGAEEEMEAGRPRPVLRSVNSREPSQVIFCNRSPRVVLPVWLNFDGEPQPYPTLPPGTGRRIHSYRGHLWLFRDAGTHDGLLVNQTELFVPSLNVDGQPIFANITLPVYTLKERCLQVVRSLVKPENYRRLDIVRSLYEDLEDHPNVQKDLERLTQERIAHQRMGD

[2] = target: T1, von Hippel-Lindau disease tumor suppressor/Bcl-2-like protein 1; test: Protac activity at VHL/BCL-XL in human MOLT-4 cells assessed as decrease in BCL-XL protein level by densitometric analysis; type: cell-based; how it was run: as §1
Target sequence in this assay (Q07817 whole entry): as the sequence (Q07817 whole entry) above
Target sequence in this assay (P40337 whole entry): as the sequence (P40337 whole entry) above

RS4-11 [3] = test: Cytotoxicity against human RS4-11 cells assessed as reduction in cell viability measured after 48 hrs by MTS assay; type: functional, cell-based; conditions: RS4-11, 48 h
MOLT-4 = test: Cytotoxicity against human MOLT-4 cells assessed as reduction in cell viability measured after 48 hrs by MTS assay; type: functional, cell-based; conditions: MOLT-4, 48 h
Bcl-2-like protein 1 = Bcl-2-like protein 1 (Homo sapiens, UniProt Q07817); test: Displacement of biotin-tagged LWAAQRYGRELRRMSDEFEGSFKGL from human BCL-XL expressed in Escherichia coli measured after 2 hrs by AlphaScreen assay
Chain of Bcl-2-like protein 1 (Q07817 whole entry): as the sequence (Q07817 whole entry) above
How it was run: (§2)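 AlphaScreen displacement, run with or without VCB. Anti-His acceptor beads were added for 1 h at room temperature, then streptavidin donor beads for 30 min in the dark. Ki was fitted by one-site competitive model from peptide concentration and measured Kd values; reported as mean ± SD of at least two experiments in triplicate.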

[4] = target: Apoptosis regulator Bcl-2 (Homo sapiens, UniProt P10415); test: Displacement of biotin-tagged MRPEPATIAQELRRIGDEFNA from C-terminal His-tagged human BCL-2 (1` to 211 residues) expressed in Escherichia coli measured after 2 hrs by AlphaScreen assay; how it was run: as §2
Chain of Apoptosis regulator Bcl-2 (P10415 whole entry, the tested form may be a part): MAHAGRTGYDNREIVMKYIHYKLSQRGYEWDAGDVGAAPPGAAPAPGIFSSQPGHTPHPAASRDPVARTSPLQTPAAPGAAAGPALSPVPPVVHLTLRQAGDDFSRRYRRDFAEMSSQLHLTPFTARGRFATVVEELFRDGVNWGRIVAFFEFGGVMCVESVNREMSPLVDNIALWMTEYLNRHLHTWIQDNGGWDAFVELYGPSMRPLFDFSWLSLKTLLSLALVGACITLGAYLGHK

[5] = (§3) Binding affinity to human BCL-XL expressed in Escherichia coli/recombinant human VHL (54 to end residues) fused to human N-terminal GST-tagged elongin-C/elongin -B/N-terminal His-tagged CUL2/Rbx1 expressed in baculovirus infected Sf21 insect cells measured after 2 hrs by AlphaScreen assay
How it was run: as §2, with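 “VCB. Biotin-Bim (80 nM, for BCL-2) or biotin-Bad (16 nM, for BCL-XL) was combined with serially diluted compound and 6×His protein in 25 mM HEPES pH 7.5, 100 mM NaCl, 0.1% BSA, 0.005% Tween 20.” for “VCB.”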

[6] = (§4) Binding affinity to C-terminal His-tagged human BCL-2 (1 to 211 residues) expressed in Escherichia coli/recombinant human VHL (54 to end residues) fused to human N-terminal GST-tagged elongin-C/elongin -B/N-terminal His-tagged CUL2/Rbx1 expressed in baculovirus infected Sf21 insect cells measured after 2 hrs by AlphaScreen assay
How it was run: as §2, with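 “VCB. Biotin-Bim (80 nM, for BCL-2) or biotin-Bad (16 nM, for BCL-XL) was combined with serially diluted compound and 6×His protein in 25 mM HEPES pH 7.5, 100 mM NaCl, 0.1% BSA, 0.005% Tween 20.” for “VCB.”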

[7] = as §3, with “cells assessed as ternary complex formation at up to 100000 nM” for “cells”, “30 mins” for “2 hrs”, “AlphaLISA” for “AlphaScreen”
How it was run: (§5)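 Cell-free ternary complex AlphaLISA: 6×His-tagged BCL-XL, BCL-2 or MCL-1 (20 nM) mixed with serially diluted compound (4× dilution) and GST-VCB (20 nM) in 25 mM HEPES pH 7.5, 100 mM NaCl, 0.1% BSA, 0.005% Tween 20. After 30 min at room temperature, glutathione donor beads were added for 15 min, then anti-His acceptor beads for 45 min in the dark. Luminescence was plotted against log compound concentration.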

[8] = as §4, with “cells assessed as ternary complex formation at up to 100000 nM” for “cells”, “30 mins” for “2 hrs”, “AlphaLISA” for “AlphaScreen”; how it was run: as §5
[9] = target: T1, von Hippel-Lindau disease tumor suppressor/Bcl-2-like protein 1; test: Binding affinity to Halo-tagged VHL/HiBiT-tagged BCL-XL (unknown origin) expressed in HEK293T cells assessed as ternary complex formation at up to 100000 nM measured after 6 hrs by NanoBRET assay; type: cell-based
How it was run: (§6)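 NanoBRET in live HEK 293T cells. Cells were transfected with HaloTag-VHL (1 µg), HiBit-BCL-XL or HiBit-BCL-2 (10 ng) and LgBit (10 ng). After 24 h they were seeded at 2×10^4 per well in Opti-MEM with 4% FBS, with or without HaloTag 618 ligand, and held overnight. Serial compound doses were given for 6 h at 37 °C, then Nano-Glo substrate was added and mBRET ratios read. Mean ± s.e.m. of two experiments in triplicate.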
Target sequence in this assay (P40337 whole entry, looked up): as the sequence (P40337 whole entry) above
Target sequence in this assay (Q07817 whole entry, looked up): as the sequence (Q07817 whole entry) above

[10] = target: T2, von Hippel-Lindau disease tumor suppressor/Apoptosis regulator Bcl-2 (Homo sapiens) (UniProt P10415+P40337); test: Binding affinity to Halo-tagged VHL/HiBiT-tagged BCL-2 (unknown origin) expressed in HEK293T cells assessed as ternary complex formation at up to 100000 nM measured after 6 hrs by NanoBRET assay; type: cell-based; how it was run: as §6
T2 sequence (P10415 whole entry, looked up): as the sequence (P10415 whole entry, the tested form may be a part) above
T2 sequence (P40337 whole entry, looked up): as the sequence (P40337 whole entry) above

RS4-11 [11] = test: Cytotoxicity against human RS4-11 cells assessed as reduction in cell viability measured after 48 hrs in presence of VHL-032 by MTS assay; type: functional, cell-based; conditions: RS4-11, 48 h
How it was run: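 RS4;11 cells were pretreated with 10 µM VHL-032, then exposed to compound for 48 h. Viability was read by MTS; three independent experiments in triplicate.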

[12] = target: T1, von Hippel-Lindau disease tumor suppressor/Bcl-2-like protein 1; test: Binding affinity to VHL/ BCL-XL in human RS4-11 cells assessed as ternary complex formation at up to 300 nM measured after 12 hrs by immunoprecipitation assay; type: cell-based
Target sequence in this assay (P40337 whole entry, looked up): as the sequence (P40337 whole entry) above
Target sequence in this assay (Q07817 whole entry, looked up): as the sequence (Q07817 whole entry) above

[13] = target: T2, von Hippel-Lindau disease tumor suppressor/Apoptosis regulator Bcl-2 (Homo sapiens); test: Binding affinity to VHL/BCL-2 in human RS4-11 cells assessed as ternary complex formation at up to 300 nM measured after 12 hrs by immunoprecipitation assay; type: cell-based
[14] = target: T1, von Hippel-Lindau disease tumor suppressor/Bcl-2-like protein 1; test: Binding affinity to VHL/ BCL-XL in human RS4-11 cells assessed as ternary complex formation at up to 300 nM measured after 12 hrs in presence of VHL-032 by immunoprecipitation assay; type: cell-based
Target sequence in this assay (P40337 whole entry, looked up): as the sequence (P40337 whole entry) above
Target sequence in this assay (Q07817 whole entry, looked up): as the sequence (Q07817 whole entry) above

[15] = target: T1, von Hippel-Lindau disease tumor suppressor/Bcl-2-like protein 1; test: Protac activity at VHL/BCL-XL in human MOLT-4 cells assessed as induction of BCL-XL degradation measured after 16 hrs by Western blot analysis; type: cell-based; how it was run: as §1
Target sequence in this assay (Q07817 whole entry): as above
Target sequence in this assay (P40337 whole entry): as the sequence (P40337 whole entry) above

[16] = target: T1, von Hippel-Lindau disease tumor suppressor/Bcl-2-like protein 1; test: Protac activity at VHL/BCL-XL in human MOLT-4 assessed as decrease in BCL-XL protein level at up to […] measured after 16 hrs by Western blot analysis; how it was run: as §1
Target sequence in this assay (P40337 whole entry, looked up): as the sequence (P40337 whole entry) above
Target sequence in this assay (Q07817 whole entry, looked up): as the sequence (Q07817 whole entry) above

[17] = target: T1, von Hippel-Lindau disease tumor suppressor/Bcl-2-like protein 1; test: Protac activity at VHL/BCL-XL in human RS4-11 assessed as decrease in BCL-XL protein level at up to […] measured after 16 hrs by Western blot analysis; how it was run: as §1
Target sequence in this assay (P40337 whole entry, looked up): as the sequence (P40337 whole entry) above
Target sequence in this assay (Q07817 whole entry, looked up): as the sequence (Q07817 whole entry) above

[18] = target: T2, von Hippel-Lindau disease tumor suppressor/Apoptosis regulator Bcl-2 (Homo sapiens); test: Binding affinity to VHL/BCL-2 in human RS4-11 cells assessed as ternary complex formation at up to 300 nM measured after 12 hrs in presence of VHL-032 by immunoprecipitation assay; type: cell-based

- DC50 [1]: 75.2 nM
- DC50 [2]: 127 nM
- Ki (Bcl-2-like protein 1): 2.75 nM
- Kd [4]: 1.47 nM
- Activity [9]: Active
- Activity [10]: Active
Structure (SMILES): Cc1ncsc1-c1ccc([C@H](C)NC(=O)[C@@H]2C[C@@H](O)CN2C(=O)[C@@H](NC(=O)CCCCCCCCC(=O)NC[C@@]2(C)CCC(c3ccc(Cl)cc3)=C(CN3CCN(c4ccc(C(=O)NS(=O)(=O)c5ccc(N[C@H](CCN6CCOCC6)CSc6ccccc6)c(S(=O)(=O)C(F)(F)F)c5)cc4)CC3)C2)C(C)(C)C)cc1
- IC50 (Platelet): 9850 nM
- IC50 (RS4-11 [3]): 418 nM
- IC50 (MOLT-4): 170 nM
- Kd [5]: 0.64 nM
- Kd [6]: 0.55 nM
- Activity [7]: Active
- Activity [8]: Active
- IC50 (RS4-11 [11]): 1040 nM

Structure (SMILES): Cc1ncsc1-c1ccc([C@H](C)NC(=O)[C@@H]2C[C@@H](O)CN2C(=O)[C@@H](NC(=O)CCCCCCC(=O)NCC2(C)CCC(c3ccc(Cl)cc3)=C(CN3CCN(c4ccc(C(=O)NS(=O)(=O)c5ccc(N[C@H](CCN6CCOCC6)CSc6ccccc6)c(S(=O)(=O)C(F)(F)F)c5)cc4)CC3)C2)C(C)(C)C)cc1 (some centres undefined)
- IC50 (RS4-11 [3]): 108 nM
- IC50 (MOLT-4): 219 nM

Structure (SMILES): Cc1ncsc1-c1ccc([C@H](C)NC(=O)[C@@H]2C[C@@H](O)CN2C(=O)[C@@H](NC(=O)CCCCCCCCCCCC(=O)NCC2(C)CCC(c3ccc(Cl)cc3)=C(CN3CCN(c4ccc(C(=O)NS(=O)(=O)c5ccc(N[C@H](CCN6CCOCC6)CSc6ccccc6)c(S(=O)(=O)C(F)(F)F)c5)cc4)CC3)C2)C(C)(C)C)cc1 (some centres undefined)
- IC50 (RS4-11 [3]): 410 nM
- IC50 (MOLT-4): 334 nM

Structure (SMILES): Cc1ncsc1-c1ccc([C@H](C)NC(=O)[C@@H]2C[C@@H](O)CN2C(=O)[C@@H](NC(=O)CCCCCC(=O)NCC2(C)CCC(c3ccc(Cl)cc3)=C(CN3CCN(c4ccc(C(=O)NS(=O)(=O)c5ccc(N[C@H](CCN6CCOCC6)CSc6ccccc6)c(S(=O)(=O)C(F)(F)F)c5)cc4)CC3)C2)C(C)(C)C)cc1 (some centres undefined)
- IC50 (MOLT-4): 307 nM

- Activity [12]: Active
- Activity [13]: Active
- Activity [14]: inactive
Structure (SMILES): CC1(C)CCC(c2ccc(Cl)cc2)=C(CN2CCN(c3ccc(C(=O)NS(=O)(=O)c4ccc(N[C@H](CCN5CCOCC5)CSc5ccccc5)c(S(=O)(=O)C(F)(F)F)c4)cc3)CC2)C1 [NAVITOCLAX]
- IC50 (Platelet): 325 nM

Structure (SMILES): Cc1ncsc1-c1ccc([C@H](C)NC(=O)[C@@H]2C[C@@H](O)CN2C(=O)[C@@H](NC(=O)CCCCCCCCCC(=O)NCC2(C)CCC(c3ccc(Cl)cc3)=C(CN3CCN(c4ccc(C(=O)NS(=O)(=O)c5ccc(N[C@H](CCN6CCOCC6)CSc6ccccc6)c(S(=O)(=O)C(F)(F)F)c5)cc4)CC3)C2)C(C)(C)C)cc1 (some centres undefined)
- IC50 (RS4-11 [3]): 29.2 nM
- IC50 (MOLT-4): 74.6 nM

- DC50 [1]: 22.6 nM
- DC50 [2]: 31.6 nM
- DC50 [15]: 27.2 nM
- Activity [9]: Active
- Activity [10]: Active
Structure (SMILES): Cc1ncsc1-c1ccc([C@H](C)NC(=O)[C@@H]2C[C@@H](O)CN2C(=O)[C@@H](NC(=O)CCCCCCCCC(=O)NCC2(C)CCC(c3ccc(Cl)cc3)=C(CN3CCN(c4ccc(C(=O)NS(=O)(=O)c5ccc(N[C@H](CCN6CCOCC6)CSc6ccccc6)c(S(=O)(=O)C(F)(F)F)c5)cc4)CC3)C2)C(C)(C)C)cc1 (some centres undefined)
- IC50 (Platelet): 2900 nM
- IC50 (RS4-11 [3]): 23.3 nM
- IC50 (MOLT-4): 32.1 nM
- IC50 (RS4-11 [11]): 481 nM

Structure (SMILES): Cc1ncsc1-c1ccc([C@H](C)NC(=O)[C@@H]2C[C@@H](O)CN2C(=O)[C@@H](NC(=O)CCCCCCCCCCC(=O)NCC2(C)CCC(c3ccc(Cl)cc3)=C(CN3CCN(c4ccc(C(=O)NS(=O)(=O)c5ccc(N[C@H](CCN6CCOCC6)CSc6ccccc6)c(S(=O)(=O)C(F)(F)F)c5)cc4)CC3)C2)C(C)(C)C)cc1 (some centres undefined)
- IC50 (RS4-11 [3]): 96.3 nM
- IC50 (MOLT-4): 112 nM

Structure (SMILES): Cc1ncsc1-c1ccc([C@H](C)NC(=O)[C@@H]2C[C@@H](O)CN2C(=O)[C@@H](NC(=O)CCCCC(=O)NCC2(C)CCC(c3ccc(Cl)cc3)=C(CN3CCN(c4ccc(C(=O)NS(=O)(=O)c5ccc(N[C@H](CCN6CCOCC6)CSc6ccccc6)c(S(=O)(=O)C(F)(F)F)c5)cc4)CC3)C2)C(C)(C)C)cc1 (some centres undefined)
- IC50 (RS4-11 [3]): 304 nM
- IC50 (MOLT-4): 340 nM

- Activity [16]: inactive
- Activity [17]: inactive
- Activity [9]: inactive
- Activity [10]: inactive
- Activity [12]: Active
- Activity [14]: inactive
- Activity [18]: inactive
Structure (SMILES): Cc1ncsc1-c1ccc([C@H](C)NC(=O)[C@@H]2C[C@H](O)CN2C(=O)[C@@H](NC(=O)CCCCCCCCC(=O)NC[C@]2(C)CCC(c3ccc(Cl)cc3)=C(CN3CCN(c4ccc(C(=O)NS(=O)(=O)c5ccc(N[C@H](CCN6CCOCC6)CSc6ccccc6)c(S(=O)(=O)C(F)(F)F)c5)cc4)CC3)C2)C(C)(C)C)cc1
- IC50 (RS4-11 [3]): 328 nM
- IC50 (MOLT-4): 821 nM

Structure (SMILES): Cc1ncsc1-c1ccc([C@H](C)NC(=O)[C@@H]2C[C@@H](O)CN2C(=O)[C@@H](NC(=O)CCCCCCCC(=O)NCC2(C)CCC(c3ccc(Cl)cc3)=C(CN3CCN(c4ccc(C(=O)NS(=O)(=O)c5ccc(N[C@H](CCN6CCOCC6)CSc6ccccc6)c(S(=O)(=O)C(F)(F)F)c5)cc4)CC3)C2)C(C)(C)C)cc1 (some centres undefined)
- IC50 (RS4-11 [3]): 43.7 nM
- IC50 (MOLT-4): 125 nM
